Results reported in paper PMC3051377 (British Journal of Pharmacology, 2011).

What was measured:
[1] = target: T1, human M2 muscarinic receptor (Homo sapiens, UniProt P08172); assay: Agonist-stimulated [35S]GTPγS binding to membranes from M2 CHO cells; assay type: biochemical
T1 sequence (P08172 1-466): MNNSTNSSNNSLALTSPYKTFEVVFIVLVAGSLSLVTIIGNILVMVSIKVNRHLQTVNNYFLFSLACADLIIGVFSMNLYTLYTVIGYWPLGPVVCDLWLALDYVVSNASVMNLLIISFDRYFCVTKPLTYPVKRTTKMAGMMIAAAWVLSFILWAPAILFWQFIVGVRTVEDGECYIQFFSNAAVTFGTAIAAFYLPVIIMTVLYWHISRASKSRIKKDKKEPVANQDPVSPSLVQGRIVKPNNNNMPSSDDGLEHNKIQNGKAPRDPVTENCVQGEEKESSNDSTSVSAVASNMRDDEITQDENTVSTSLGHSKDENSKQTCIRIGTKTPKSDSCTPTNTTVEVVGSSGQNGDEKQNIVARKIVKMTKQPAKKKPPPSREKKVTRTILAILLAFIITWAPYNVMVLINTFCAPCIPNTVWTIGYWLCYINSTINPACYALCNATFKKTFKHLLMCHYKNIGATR

[2] = system: wild-type (non-transfected) CHO cells; assay: [35S]GTPγS binding at wild-type; assay type: biochemical, Chinese hamster
How it was run: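 Membranes were incubated 60 min with 50 µM GDP and agonist. They were then incubated with 500 pM [³⁵S]GTPγS for 20 min at 30°C in 100 mM NaCl, 20 mM Na-HEPES, 10 mM MgCl₂ (pH 7.4) with 1 mM DTT, about 10 µg protein per sample. Non-specific binding was taken with 1 µM GTPγS. Read-out was filtration and scintillation counting.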

[3] = system: G-proteins in GDP-less membranes of CHO-M2 cells; assay: Kinetics of [35S]GTPγS binding to GDP-less membranes; parameters: species or system Chinese hamster; conditions: for Beq of [35S]GTPγS: GDP-less membranes
How it was run: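 GDP-less CHO-M2 membranes, 30°C. Association of 1 nM [³⁵S]GTPγS was measured after 20 min pre-incubation with buffer or 100 µM agonist, ±50 µM GDP. For dissociation, membranes were preloaded 90 min with 1 nM [³⁵S]GTPγS ±50 µM GDP, then chased with 1 µM GTPγS alone or with agonist. Filtration on glass-fibre filters, scintillation counting. Three experiments in quadruplicate; exponential association/dissociation fits.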

[4] = system: G-proteins in GDP-less membranes of CHO-M2 cells; assay: Kinetics of [3H]GDP binding to GDP-less membranes; parameters: species or system Chinese hamster; conditions: 10 µM carbachol
How it was run: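 GDP-less CHO-M2 membranes, 30°C. Association of 500 nM [³H]GDP was measured after 20 min pre-incubation with buffer, 10 or 100 µM agonist, or 0.1 µM antagonist. For dissociation, membranes were prelabelled with 500 nM [³H]GDP for 180 min, then chased with 50 µM GDP alone or with ligand. Slow and fast rate constants came from biphasic fits.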

[5] = target: T2, M2 receptor-G-protein complex (Homo sapiens, UniProt P08172); assay type: binding; conditions: 10 µM [3H]GDP, GDP-less membranes, n=3
T2 sequence (P08172 1-466): T1 sequence (P08172 1-466)

[6] = target: T2, M2 receptor-G-protein complex; assay type: binding; conditions: Eqn 8, GDP-less membranes, 1 nM [3H]NMS
Gi/o G-proteins [7] = target: T3, Gi/o G-proteins (Homo sapiens, UniProt P08172); assay: biochemical; assay type: biochemical, Chinese hamster; conditions: Gi/o
T3 sequence (P08172 1-466): T1 sequence (P08172 1-466)

Gs/olf G-proteins [8] = target: T4, Gs/olf G-proteins (Homo sapiens, UniProt P08172); assay: biochemical; assay type: biochemical, Chinese hamster; conditions: Gs/olf
T4 sequence (P08172 1-466): T1 sequence (P08172 1-466)

Gq/11 G-proteins [9] = target: T5, Gq/11 G-proteins (Homo sapiens, UniProt P08172); assay: [35S]GTPγS binding to Gq/11 G-proteins; assay type: biochemical, Chinese hamster; conditions: Gq/11
T5 sequence (P08172 1-466): T1 sequence (P08172 1-466)

Gi/o G-proteins [10] = assay: Kinetics of 500 nM [3H]GDP binding to Gi/o G-proteins; parameters: species or system Chinese hamster
Gs/olf G-proteins [11] = assay: Kinetics of 500 nM [3H]GDP binding to Gs/olf G-proteins; parameters: species or system Chinese hamster
Gi/o G-proteins [12] = target: T3, Gi/o G-proteins; assay: biochemical; assay type: binding, Chinese hamster; conditions: Gi/o; cooperativity between agonist and [3H]GDP binding
Gs/olf G-proteins [13] = target: T4, Gs/olf G-proteins; assay: biochemical; assay type: binding, Chinese hamster; conditions: Gs/olf; cooperativity between agonist and [3H]GDP binding
Gq/11 G-proteins [14] = target: T5, Gq/11 G-proteins; assay type: binding, Chinese hamster; conditions: Gq/11; cooperativity between agonist and [3H]GDP binding
[15] = 100 µM carbachol, presence of 50 µM GDP

SMILES: C[N+](C)(C)CCOC(N)=O [Carbachol]
- maximal increase of [35S]GTPγS binding (Emax) [1]: threefold
- nH ([1]; Hill coefficient, Eqn 2): 0.81 ± 0.05
- effect on [35S]GTPγS binding [2]: no effect
- effect on kinetics of [35S]GTPγS binding ([3]; 100 µM carbachol, absence of GDP): did not change
- effect on rate of dissociation of [35S]GTPγS [3, 15]: no effect
- increase of equilibrium binding of [35S]GTPγS [3, 15]: fourfold
- Beq of [35S]GTPγS ([3]; 50 µM GDP +100 µM carbachol): 4.85 ± 0.19 ^*a fmol·µg^−1protein
- Beq of [35S]GTPγS ([3]; no GDP, +100 µM carbachol): 5.70 ± 0.25 fmol·µg^−1protein
- slowing of [3H]GDP association, faster fraction [4]: twofold
- factor of cooperativity α between binding of [3H]GDP and agonist (pα) [5]: −2.3 ± 0.2
- reduction of agonist affinity by GDP (factor of cooperativity β) [6]: 200 fold
- EMAX (Gi/o G-proteins [7]): 2.89 ± 0.06 fold increase over basal binding
- EMAX (Gs/olf G-proteins [8]): 1.82 ± 0.05 fold increase over basal binding
- EMAX (Gq/11 G-proteins [9]): 1.61 ± 0.02 fold increase over basal binding
- Beq1 of [3H]GDP (Gi/o G-proteins [10]; 10 µM carbachol): 1.7 ± 0.2 fmol·µg^−1 protein
- decrease of [3H]GDP equilibrium binding (Gi/o G-proteins [10]; 10 µM carbachol): 1.8 fold
- f2 of [3H]GDP dissociation (Gi/o G-proteins [10]; 10 µM carbachol): 38 ± 4%
- Beq1 of [3H]GDP (Gi/o G-proteins [10]; 100 µM carbachol): 0.35 ± 0.03 fmol·µg^−1 protein
- decrease of [3H]GDP equilibrium binding (Gi/o G-proteins [10]; 100 µM carbachol): ninefold
- f2 of [3H]GDP dissociation (Gi/o G-proteins [10]; 100 µM carbachol): 36 ± 5%
- slowing of association of [3H]GDP in comparison to fast sites (Gi/o G-proteins [10]; 100 µM carbachol): 12 fold
- Beq of [3H]GDP (Gs/olf G-proteins [11]; 10 µM carbachol): 0.43 ± 0.02 fmol·µg^−1 protein
- decrease of [3H]GDP equilibrium binding (Gs/olf G-proteins [11]; 10 µM carbachol): 1.9 fold
- Beq of [3H]GDP (Gs/olf G-proteins [11]; 100 µM carbachol): 0.10 ± 0.01 fmol·µg^−1 protein
- decrease of [3H]GDP equilibrium binding (Gs/olf G-proteins [11]; 100 µM carbachol): 8.1 fold
- effect on [3H]GDP binding association rate (Gs/olf G-proteins [11]; 10 and 100 µM carbachol): no effect
- pα (Gi/o G-proteins [12]): −2.3 ± 0.2
- pα (Gs/olf G-proteins [13]): −1.2 ± 0.1
- pα (Gq/11 G-proteins [14]): −0.85 ± 0.09
